Data published in ChEMBL document CHEMBL1255567, “Design, synthesis, and structure-activity relationships of novel bicyclic azole-amines as negative allosteric modulators of metabotropic glutamate receptor 5” (J Med Chem, 2010).
Active and inactive are the calls of the source. No cut-off for these calls is given here.

Tests used:
[1] = target: T1, Metabotropic glutamate receptor 5 (Homo sapiens, UniProt P41594); experiment: Modulation of human recombinant mGluR5 expressed in CHO cells assessed as inhibition of glutamate-induced response at 10 uM; assay type: cell-based
Target sequence in this assay (P41594 21-1212 limits assumed): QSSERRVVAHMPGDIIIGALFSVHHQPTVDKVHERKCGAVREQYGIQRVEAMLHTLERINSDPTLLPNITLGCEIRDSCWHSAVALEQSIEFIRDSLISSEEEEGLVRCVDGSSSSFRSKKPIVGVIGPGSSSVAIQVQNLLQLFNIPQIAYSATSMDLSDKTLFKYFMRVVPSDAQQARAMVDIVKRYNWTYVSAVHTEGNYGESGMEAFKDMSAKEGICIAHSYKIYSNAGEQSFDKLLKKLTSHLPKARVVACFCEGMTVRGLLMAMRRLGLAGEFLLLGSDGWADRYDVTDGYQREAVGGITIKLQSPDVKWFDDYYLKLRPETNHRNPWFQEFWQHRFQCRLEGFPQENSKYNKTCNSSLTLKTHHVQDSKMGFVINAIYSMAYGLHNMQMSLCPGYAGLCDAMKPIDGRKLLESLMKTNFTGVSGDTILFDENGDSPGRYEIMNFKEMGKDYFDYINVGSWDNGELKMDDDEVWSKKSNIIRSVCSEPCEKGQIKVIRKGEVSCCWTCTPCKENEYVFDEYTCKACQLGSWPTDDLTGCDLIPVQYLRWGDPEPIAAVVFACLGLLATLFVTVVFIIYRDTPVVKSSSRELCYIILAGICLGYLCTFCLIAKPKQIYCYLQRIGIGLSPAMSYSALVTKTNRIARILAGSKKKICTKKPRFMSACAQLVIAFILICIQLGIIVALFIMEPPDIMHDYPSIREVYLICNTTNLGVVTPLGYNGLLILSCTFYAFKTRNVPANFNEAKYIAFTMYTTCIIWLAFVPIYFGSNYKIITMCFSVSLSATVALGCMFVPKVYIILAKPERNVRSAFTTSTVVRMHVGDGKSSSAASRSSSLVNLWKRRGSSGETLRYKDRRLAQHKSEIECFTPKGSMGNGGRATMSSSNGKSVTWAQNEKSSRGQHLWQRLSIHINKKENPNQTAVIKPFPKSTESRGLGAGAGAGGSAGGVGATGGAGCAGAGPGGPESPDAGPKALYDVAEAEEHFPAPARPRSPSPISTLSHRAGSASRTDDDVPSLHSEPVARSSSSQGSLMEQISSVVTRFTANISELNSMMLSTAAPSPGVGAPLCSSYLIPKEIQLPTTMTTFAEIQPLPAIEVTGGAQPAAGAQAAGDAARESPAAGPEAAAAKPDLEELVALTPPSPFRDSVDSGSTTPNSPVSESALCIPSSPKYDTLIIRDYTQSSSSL

[2] = target: T1, Metabotropic glutamate receptor 5; experiment: Modulation of human recombinant mGluR5 expressed in CHO cells assessed as inhibition of glutamate-induced response; assay type: cell-based
How it was run: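 Aequorin cell line with doxycycline-inducible human mGluR5, induced 18 h (600 ng/mL). Cells loaded with coelenterazine-h ≥4 h at room temperature, preincubated with compound ≥3 min, then challenged with glutamate at EC80. Luminescence read on FDSS 6000, normalized to digitonin or 20 μM ATP wells. IC50 from sigmoidal fit; mean of two determinations.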
Target sequence in this assay (P41594 whole entry): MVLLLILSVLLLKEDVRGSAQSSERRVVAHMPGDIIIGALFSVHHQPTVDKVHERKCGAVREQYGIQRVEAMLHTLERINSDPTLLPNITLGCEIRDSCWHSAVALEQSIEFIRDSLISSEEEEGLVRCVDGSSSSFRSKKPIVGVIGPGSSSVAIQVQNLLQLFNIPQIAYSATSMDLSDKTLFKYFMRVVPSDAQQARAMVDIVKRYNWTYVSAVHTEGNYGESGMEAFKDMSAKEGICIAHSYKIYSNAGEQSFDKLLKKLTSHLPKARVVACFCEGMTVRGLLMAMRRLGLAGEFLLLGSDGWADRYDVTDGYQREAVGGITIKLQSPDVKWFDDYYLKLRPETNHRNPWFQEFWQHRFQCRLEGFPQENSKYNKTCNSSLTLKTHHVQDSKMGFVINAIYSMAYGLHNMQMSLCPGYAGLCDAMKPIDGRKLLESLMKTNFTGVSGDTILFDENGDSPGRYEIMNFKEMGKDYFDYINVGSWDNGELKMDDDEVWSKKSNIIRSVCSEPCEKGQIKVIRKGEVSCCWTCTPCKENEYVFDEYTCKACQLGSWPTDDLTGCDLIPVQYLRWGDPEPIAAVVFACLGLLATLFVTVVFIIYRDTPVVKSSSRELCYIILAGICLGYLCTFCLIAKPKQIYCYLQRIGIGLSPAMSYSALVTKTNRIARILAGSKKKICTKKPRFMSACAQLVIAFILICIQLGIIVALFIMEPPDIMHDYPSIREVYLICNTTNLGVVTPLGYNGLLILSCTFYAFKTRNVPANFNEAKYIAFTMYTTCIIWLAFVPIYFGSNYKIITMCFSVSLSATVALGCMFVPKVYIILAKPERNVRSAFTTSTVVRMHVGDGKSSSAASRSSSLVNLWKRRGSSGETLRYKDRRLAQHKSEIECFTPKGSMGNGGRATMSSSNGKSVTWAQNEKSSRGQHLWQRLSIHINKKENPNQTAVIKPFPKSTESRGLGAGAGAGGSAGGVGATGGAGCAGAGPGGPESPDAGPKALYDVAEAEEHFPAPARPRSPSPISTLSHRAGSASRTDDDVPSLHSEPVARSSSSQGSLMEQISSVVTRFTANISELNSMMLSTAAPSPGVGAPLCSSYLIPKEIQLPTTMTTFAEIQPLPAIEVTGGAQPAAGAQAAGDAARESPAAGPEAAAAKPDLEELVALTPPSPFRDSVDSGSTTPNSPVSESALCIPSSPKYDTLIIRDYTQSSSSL

[3] = target: Metabotropic glutamate receptor 5 (Rattus norvegicus, UniProt P31424); experiment: Displacement of [3H]-MPEP from mGluR5 in rat cortical membranes; assay type: cell membranes, Membrane
How it was run: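 Competition binding against [3H]-MPEP on rat cortical membranes, run in duplicate. Nonspecific binding defined with a 200-fold excess of reference modulator. Incubated 120 min at 4 °C in 0.1 mL, filtered on PEI-presoaked GF-C filters, washed with cold 50 mM Tris-HCl pH 7.4, scintillation counted. Ki reported as mean of two determinations; MPEP used as control.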

Brain = experiment: Drug level in Sprague-Dawley rat brain at 3 mg/kg, ip; assay type: ADME, organism-based; set-up: dose 3 mg/kg, route intraperitoneal; conditions: in vivo, read-out: Drug uptake
How it was run: (§1)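 Male Sprague-Dawley rats (200-250 g, n = 4) given 3 mg/kg ip in 45% HPβCD. Trunk blood and brain taken at sacrifice. Brain homogenized at 40 mg/mL in 95:5 water:acetonitrile with 0.1% formic acid. Plasma or homogenate precipitated with acetonitrile, dried, reconstituted and measured by LC/MS/MS.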

Rattus norvegicus [4] = experiment: Ex vivo receptor occupancy of mGluR5 receptor in Sprague-Dawley rat brain at 3 mg/kg, ip after 60 mins; assay type: functional; conditions: route intraperitoneal
How it was run: (§2)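 Male Sprague-Dawley rats (n = 4) dosed 3 mg/kg ip in 45% HPβCD. At set times postdose, iv tail-vein 3H-mPEPy tracer; decapitated 2 min later. Striatum and cerebellum sections imaged 12 h on β-imager. %RO derived from striatum:cerebellum signal ratio relative to vehicle animals; mean ± SEM.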

Rattus norvegicus [5] = experiment: Ex vivo receptor occupancy of mGluR5 receptor in po dosed Sprague-Dawley rat brain after 60 mins; assay type: functional; conditions: 1 h
How it was run: (§3)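 Male Sprague-Dawley rats (200-250 g, n = 4) dosed ip or po at 0.3, 1, 3, 10, 30 mg/kg in 45% HPβCD. After 60 min, iv 3H-mPEPy tracer; killed 2 min later. Striatal versus cerebellar radioactivity on β-imager gives %RO against vehicle. Dose-occupancy curves fitted.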

Plasma = experiment: Drug level in Sprague-Dawley rat plasma at 3 mg/kg, ip; assay type: ADME, organism-based; set-up: dose 3 mg/kg, route intraperitoneal; conditions: in vivo; how it was run: as §1
Rattus norvegicus [6] = experiment: Ex vivo receptor occupancy of mGluR5 receptor in ip dosed Sprague-Dawley rat brain after 60 mins; assay type: functional; conditions: 1 h; how it was run: as §3
[7] = AUC (0 to t) in Sprague-Dawley rat at 2 mg/kg, iv; assay type: ADME, organism-based; set-up: dose 2 mg/kg, route intravenous; conditions: plasma
How it was run: (§4)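 Male Sprague-Dawley rats, 3 per cohort; 2 mg/kg iv or 2 and 10 mg/kg oral gavage. Vehicle 40% hydroxypropyl-βCD:50 mM potassium phosphate pH 6.0 (50:50), 0.5 mg/mL nominal, filtered. Jugular-cannula blood predose and 5 min to 24 h. K2-EDTA plasma, methanol precipitation with internal standard, LC/MS/MS (LLOQ 2.5 ng/mL). Noncompartmental analysis.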

[8] = (§5) Half life in Sprague-Dawley rat at 2 mg/kg, iv; assay type: ADME, organism-based; set-up: dose 2 mg/kg, route intravenous; conditions: Sprague-Dawley, in vivo; how it was run: as §4
Rattus norvegicus [9] = experiment: as §5; assay type: ADME, organism-based; set-up: dose 2 mg/kg, route intravenous; conditions: in vivo; how it was run: as §4
[10] = Volume of distribution in Sprague-Dawley rat at 2 mg/kg, iv; assay type: ADME, organism-based; set-up: dose 2 mg/kg, route intravenous; conditions: in vivo; how it was run: as §4
[11] = Clearance in Sprague-Dawley rat at 2 mg/kg, iv; assay type: ADME, organism-based; set-up: dose 2 mg/kg, route intravenous; conditions: in vivo; how it was run: as §4
[12] = Cmax in Sprague-Dawley rat at 2 mg/kg, iv; assay type: ADME, organism-based; set-up: dose 2 mg/kg, route intravenous; conditions: in vivo; how it was run: as §4
[13] = AUC (0 to t) in Sprague-Dawley rat at 2 mg/kg, po; assay type: ADME, organism-based; set-up: dose 2 mg/kg, route oral; conditions: plasma; how it was run: as §4
[14] = Half life in Sprague-Dawley rat at 2 mg/kg, po; assay type: ADME, organism-based; set-up: dose 2 mg/kg, route oral; conditions: in vivo; how it was run: as §4
[15] = Cmax in Sprague-Dawley rat at 2 mg/kg, po; assay type: ADME, organism-based; set-up: dose 2 mg/kg, route oral; conditions: in vivo; how it was run: as §4
[16] = Oral bioavailability in Sprague-Dawley rat at 2 mg/kg; assay type: ADME, organism-based; conditions: in vivo; how it was run: as §4
[17] = AUC (0 to t) in Sprague-Dawley rat at 10 mg/kg, po; assay type: ADME, organism-based; set-up: dose 10 mg/kg, route oral; conditions: plasma; how it was run: as §4
[18] = Half life in Sprague-Dawley rat at 10 mg/kg, po; assay type: ADME, organism-based; set-up: dose 10 mg/kg, route oral; conditions: in vivo; how it was run: as §4
[19] = Cmax in Sprague-Dawley rat at 10 mg/kg, po; assay type: ADME, organism-based; set-up: dose 10 mg/kg, route oral; conditions: in vivo; how it was run: as §4
[20] = Oral bioavailability in Sprague-Dawley rat at 10 mg/kg; assay type: ADME, organism-based; conditions: in vivo; how it was run: as §4
[21] = AUC (0 to t) in rhesus monkey at 1 mg/kg, iv; assay type: ADME, organism-based, Macaca mulatta; set-up: dose 1 mg/kg, route intravenous; conditions: plasma
How it was run: (§6)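 Male Rhesus monkeys, 3 per cohort; 1 mg/kg iv or oral gavage. Vehicle 40% hydroxypropyl-βCD:50 mM potassium phosphate pH 6.0 (50:50), 0.5 mg/mL nominal, filtered. Femoral vein blood predose and 5 min to 24 h. K3EDTA plasma, protein precipitation with internal standard, LC/MS/MS (LLOQ 2.5 ng/mL). Noncompartmental PK parameters.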

[22] = Half life in rhesus monkey at 1 mg/kg, iv; assay type: ADME, organism-based, Macaca mulatta; set-up: dose 1 mg/kg, route intravenous; conditions: in vivo; how it was run: as §6
[23] = Volume of distribution in rhesus monkey at 1 mg/kg, iv; assay type: ADME, organism-based, Macaca mulatta; set-up: dose 1 mg/kg, route intravenous; conditions: in vivo; how it was run: as §6
[24] = Clearance in rhesus monkey at 1 mg/kg, iv; assay type: ADME, organism-based, Macaca mulatta; set-up: dose 1 mg/kg, route intravenous; conditions: in vivo; how it was run: as §6
Rhesus monkey = experiment: Cmax in rhesus monkey at 1 mg/kg, iv; assay type: ADME, organism-based, Macaca mulatta; set-up: dose 1 mg/kg, route intravenous; conditions: in vivo; how it was run: as §6
[25] = AUC (0 to t) in rhesus monkey at 1 mg/kg, po; assay type: ADME, organism-based, Macaca mulatta; set-up: dose 1 mg/kg, route oral; conditions: plasma; how it was run: as §6
[26] = Half life in rhesus monkey at 1 mg/kg, po; assay type: ADME, organism-based, Macaca mulatta; set-up: dose 1 mg/kg, route oral; conditions: in vivo; how it was run: as §6
[27] = Cmax in rhesus monkey at 1 mg/kg, po; assay type: ADME, organism-based, Macaca mulatta; set-up: dose 1 mg/kg, route oral; conditions: in vivo; how it was run: as §6
[28] = Oral bioavailability in rhesus monkey at 1 mg/kg; assay type: ADME, organism-based, Macaca mulatta; conditions: in vivo; how it was run: as §6
Rattus norvegicus [29] = experiment: Ex vivo receptor occupancy of mGluR5 receptor in Sprague-Dawley rat brain at 3 mg/kg, ip after 30 mins; assay type: functional; conditions: route intraperitoneal; how it was run: as §2
Rattus norvegicus [30] = experiment: Ex vivo receptor occupancy of mGluR5 receptor in Sprague-Dawley rat brain at 3 mg/kg, ip after 2 hrs; assay type: functional; conditions: route intraperitoneal; how it was run: as §2
Rattus norvegicus [31] = experiment: Ex vivo receptor occupancy of mGluR5 receptor in Sprague-Dawley rat brain at 3 mg/kg, ip after 24 hrs; assay type: functional, organism-based; set-up: dose 3 mg/kg; how it was run: as §2
[32] = target: Kappa-type opioid receptor (Homo sapiens) (UniProt P41145); experiment: Inhibition of kappa opioid receptor at 10 uM
Chain of Kappa-type opioid receptor (Homo sapiens) (P41145 whole entry): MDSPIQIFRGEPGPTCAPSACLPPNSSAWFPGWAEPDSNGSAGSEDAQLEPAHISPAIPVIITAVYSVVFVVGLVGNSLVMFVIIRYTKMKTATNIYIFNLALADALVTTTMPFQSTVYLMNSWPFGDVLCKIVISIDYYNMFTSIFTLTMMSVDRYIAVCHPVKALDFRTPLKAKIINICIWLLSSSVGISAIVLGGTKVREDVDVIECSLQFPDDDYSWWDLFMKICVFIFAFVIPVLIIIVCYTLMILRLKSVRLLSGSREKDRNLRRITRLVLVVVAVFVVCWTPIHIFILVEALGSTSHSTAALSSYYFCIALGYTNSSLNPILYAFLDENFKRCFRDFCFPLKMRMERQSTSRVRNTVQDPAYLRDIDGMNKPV

Chain of Metabotropic glutamate receptor 5 (Rattus norvegicus, UniProt P31424) (P31424 whole entry): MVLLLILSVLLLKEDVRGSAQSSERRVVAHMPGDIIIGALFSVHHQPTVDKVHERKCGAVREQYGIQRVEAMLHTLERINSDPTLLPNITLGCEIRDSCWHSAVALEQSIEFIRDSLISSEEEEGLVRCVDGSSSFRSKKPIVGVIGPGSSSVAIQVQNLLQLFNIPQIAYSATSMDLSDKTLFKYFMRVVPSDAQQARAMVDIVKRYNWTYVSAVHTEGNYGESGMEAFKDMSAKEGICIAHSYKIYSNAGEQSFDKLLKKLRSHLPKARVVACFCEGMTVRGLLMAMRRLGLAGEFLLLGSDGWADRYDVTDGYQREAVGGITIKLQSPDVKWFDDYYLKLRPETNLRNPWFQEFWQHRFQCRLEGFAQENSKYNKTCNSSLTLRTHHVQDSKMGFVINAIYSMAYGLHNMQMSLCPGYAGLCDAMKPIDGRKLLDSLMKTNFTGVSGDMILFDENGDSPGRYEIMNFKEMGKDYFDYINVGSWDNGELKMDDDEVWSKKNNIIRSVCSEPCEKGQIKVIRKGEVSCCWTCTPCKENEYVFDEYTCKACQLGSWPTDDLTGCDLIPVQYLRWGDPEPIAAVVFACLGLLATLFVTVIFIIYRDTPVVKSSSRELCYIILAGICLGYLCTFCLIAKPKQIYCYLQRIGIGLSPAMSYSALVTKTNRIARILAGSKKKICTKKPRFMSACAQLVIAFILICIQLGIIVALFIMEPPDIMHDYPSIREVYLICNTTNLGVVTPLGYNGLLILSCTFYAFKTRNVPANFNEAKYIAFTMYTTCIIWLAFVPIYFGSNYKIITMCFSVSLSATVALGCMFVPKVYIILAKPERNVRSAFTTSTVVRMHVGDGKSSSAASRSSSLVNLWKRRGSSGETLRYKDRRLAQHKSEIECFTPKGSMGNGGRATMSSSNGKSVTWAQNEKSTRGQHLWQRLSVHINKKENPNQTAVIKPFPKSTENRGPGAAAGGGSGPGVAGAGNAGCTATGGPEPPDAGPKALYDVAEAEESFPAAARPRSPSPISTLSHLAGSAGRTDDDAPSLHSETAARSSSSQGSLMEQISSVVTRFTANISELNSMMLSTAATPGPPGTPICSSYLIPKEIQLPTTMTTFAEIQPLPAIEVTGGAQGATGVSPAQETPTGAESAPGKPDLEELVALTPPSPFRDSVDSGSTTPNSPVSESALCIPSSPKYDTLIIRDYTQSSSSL

## CC(C)c1nc2c(o1)CN(c1cccc(C#N)c1)CC2
[1]
  inhibition: 6%

## c1ccc(N2CCc3oc(-c4ccccn4)nc3C2)cc1
[2]
  IC50: 0.33 µM

## CC(C)N1CCc2oc(-c3ccccn3)nc2C1
[1]
  inhibition: 0%

## Cc1nc2c(o1)CCN(c1ncccc1C#N)C2
[1]
  inhibition: 7%

## N#Cc1cccc(N2CCc3nc(-c4cccnc4)oc3C2)c1
[1]
  inhibition: 14%

## N#Cc1cccc(C(=O)N2CCc3nc(-c4ccccn4)oc3C2)c1
[2]
  IC50: 2.6 µM

## N#Cc1cccc(N2CC3N=C(c4ccccn4)OC3C2)c1 (stereo not drawn)
[2]
  IC50: 0.219 µM

## N#Cc1cccnc1N1CCc2oc(-c3ccccc3)nc2C1
[2]
  IC50: 1.2 µM

## N#Cc1cc(F)cc(N2CCn3cc(-c4ccccn4)nc3C2)c1
[2]
  IC50: 0.153 µM

## N#Cc1cccnc1N1CCc2nc(-c3ccccc3)oc2C1
[1]
  inhibition: 79%

## N#Cc1cc(F)cc(N2CCc3oc(-c4ccccn4)nc3C2)c1
[3]
  Ki: 0.017 µM
[2]
  IC50: 0.028 µM
Brain
  concentration: 1.29 µM
Rattus norvegicus [4]
  Activity: 45%
Rattus norvegicus [5]
  ED50: > 30 mg/kg

## N#Cc1cccc(N2CCc3oc(-c4ccncc4)nc3C2)c1
[1]
  inhibition: 30%

## c1ccc(-c2nc3c(o2)CCN(C2CCCCC2)C3)nc1
[1]
  inhibition: 0%

## N#Cc1cc(F)cc(N2CCc3nc(-c4ccccn4)[nH]c3C2)c1
[1]
  inhibition: 34%

## N#Cc1cccc(N2CCc3nc(C4CCCCN4)oc3C2)c1 (racemic)
[1]
  inhibition: 79%

## N#Cc1cccc(CN2CCc3nc(-c4ccccn4)oc3C2)c1
[1]
  inhibition: 55%

## N#Cc1cccnc1N1CCc2nc(-c3ccccn3)oc2C1
[2]
  IC50: 0.64 µM

## N#Cc1cc(F)cc(N2CCc3nc(-c4ccccn4)sc3C2)c1
[1]
  inhibition: 52%

## COC(=O)N1CCc2oc(-c3ccccn3)nc2C1
[1]
  inhibition: 11%

## N#Cc1cc(F)cc(N2CCn3nc(-c4ccccn4)nc3C2)c1
[2]
  IC50: 0.346 µM

## N#Cc1cccnc1N1CCc2oc(-c3ccccn3)nc2C1
[2]
  IC50: 0.11 µM

## N#Cc1cccc(N2CCc3oc(-c4ccccn4)nc3C2)c1
[2]
  IC50: 0.06 µM

## N#Cc1cccc(N2CCc3nc(-c4ccccn4)oc3C2)c1
[2]
  IC50: 0.29 µM

## N#Cc1cc(F)cc(N2CCCc3oc(-c4ccccn4)nc3C2)c1
[3]
  Ki: 0.017 µM
[2]
  IC50: 0.016 µM
Rattus norvegicus [4]
  Activity: 82%
Plasma
  concentration: 1.43 µM
Rattus norvegicus [6]
  ED50: 0.9 mg/kg
[7]
  AUC(0-t): 2260 nM·h
[8]
  half-life: 37.2 min
Rattus norvegicus [9]
  Drug uptake: 1096 nM
[10]
  Vd: 2.38 L/kg
[11]
  clearance: 2.79 L/h/kg
[12]
  Cmax: 5.25 µM
[13]
  AUC(0-t): 700 nM·h
[14]
  half-life: 46.2 min
[15]
  Cmax: 0.62 µM
[16]
  bioavailability: 31%
[17]
  AUC(0-t): 3360 nM·h
[18]
  half-life: 54.6 min
[19]
  Cmax: 2.73 µM
[20]
  bioavailability: 30%
[21]
  AUC(0-t): 3060 nM·h
[22]
  half-life: 40.2 min
[23]
  Vd: 0.95 L/kg
[24]
  clearance: 0.98 L/h/kg
Rhesus monkey
  Cmax: 5.08 µM
[25]
  AUC(0-t): 280 nM·h
[26]
  half-life: 37.8 min
[27]
  Cmax: 0.21 µM
[28]
  bioavailability: 10%
Rattus norvegicus [29]
  Activity: 85%
Rattus norvegicus [30]
  Activity: 55%
Rattus norvegicus [31]
  Activity: inactive
[32]
  inhibition: 77%

## c1ccc(-c2nc3c(o2)CCN(C2CCNCC2)C3)nc1
[1]
  inhibition: 0%

## N#Cc1cccc(N2CCc3nc(C4CCCCC4)oc3C2)c1
[1]
  inhibition: 79%

## N#Cc1cc(F)cc(N2CCc3nc(-c4ccccn4)oc3C2)c1
[2]
  IC50: 0.054 µM

## N#Cc1cccc(S(=O)(=O)N2CCc3nc(-c4ccccn4)oc3C2)c1
[1]
  inhibition: 14%
